Molecules are shown by their SMILES. Active and inactive are the calls of the source. No cut-off for these calls is given here.

Assay [1] deals with T1, Adenosine receptor A1 (Homo sapiens) (UniProt P30542).
T1 sequence (whole entry): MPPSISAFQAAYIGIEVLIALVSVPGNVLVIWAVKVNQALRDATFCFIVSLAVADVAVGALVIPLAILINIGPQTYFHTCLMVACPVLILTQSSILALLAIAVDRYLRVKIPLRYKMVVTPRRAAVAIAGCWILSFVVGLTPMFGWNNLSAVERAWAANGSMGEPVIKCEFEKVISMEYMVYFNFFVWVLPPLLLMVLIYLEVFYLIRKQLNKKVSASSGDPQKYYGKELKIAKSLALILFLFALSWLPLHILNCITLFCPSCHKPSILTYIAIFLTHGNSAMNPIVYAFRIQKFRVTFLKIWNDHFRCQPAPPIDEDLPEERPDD
Put plainly: Inhibition of human recombinant adenosine A1 receptor expressed in CHO-K1 cells at 10 uM. It is filed as cell-based.

For assay [2], the target named is T2, Adenosine receptor A3 (Homo sapiens) (UniProt P0DMS8).
T2 sequence (whole entry): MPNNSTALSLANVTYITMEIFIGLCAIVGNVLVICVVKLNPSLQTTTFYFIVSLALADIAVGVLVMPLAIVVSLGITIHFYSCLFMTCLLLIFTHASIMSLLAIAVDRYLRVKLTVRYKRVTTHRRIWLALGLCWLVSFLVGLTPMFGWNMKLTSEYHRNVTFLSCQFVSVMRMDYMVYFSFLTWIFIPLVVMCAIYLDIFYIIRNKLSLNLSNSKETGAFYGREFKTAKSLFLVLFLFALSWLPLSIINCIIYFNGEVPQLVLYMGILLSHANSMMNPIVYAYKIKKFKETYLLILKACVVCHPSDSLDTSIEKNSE
The assay can be described thus: Inhibition of human adenosine A3 receptor at 10 uM.

Assay [3] deals with T2, Adenosine receptor A3 (Homo sapiens). Put plainly: Binding affinity to human adenosine A3 receptor.
In assay [4] the test system is Mus musculus. Put plainly: Induction of striatal movement in CD1 mouse at 20 to 200 mg/kg, po after 60 to 240 mins by Irwin test. It is filed as functional, organism-based. In outline: (§1)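 Irwin test in CD-1 mice, 5–6 weeks old, 4 per group. Compounds suspended in 0.1% Tween 80 in 0.5% CMC and given orally at 20, 100 and 200 mg/kg in 10 mL/kg. Behaviour recorded by camera at 60 and 240 min after dosing; stereotypies scored: sniffing (limbic), licking and biting (striatal).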

Assay [5] has as its system Mus musculus. The assay can be described thus: Induction of limbic movement in CD1 mouse at 20 to 200 mg/kg, po after 60 to 240 mins by Irwin test. Conditions: Limbic system. It is filed as functional, organism-based. The gist of the method: as §1
Assay [6] concerns the target T3, Adenosine receptor A2a (Homo sapiens, UniProt P29274). The assay can be described thus: Inhibition of human recombinant adenosine A2A receptor expressed in HEK293 cells at 10 uM. It is filed as cell-based.
The target in a further assay is T4, Adenosine receptor A1 (Homo sapiens, UniProt P30542).
T4 sequence (P30542 whole entry): T1 sequence (whole entry)
The assay can be described thus: Displacement of [3H]DPCPX from human recombinant adenosine A1 receptor expressed in CHO-K1 cells after 60 mins. It is filed as cell-based. For orientation: In a radioligand displacement assay an active substance lowers the binding of a labelled ligand.

In assay [7] the target is T3, Adenosine receptor A2a. Put plainly: Displacement of [3H]ZM241385 from human recombinant adenosine A2A receptor expressed in HEK293 cells after 1 hr by competitive binding assay. It is filed as cell-based. The gist of the method:
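HEK293 membranes expressing human A2A receptor pretreated with 2 IU/mL adenosine deaminase, 30 min at 37 °C. Competition with [3H]ZM241385 at its Kd (2 nM) using 5–10 µg protein and test compound 0.01–10,000 nM, 1 h at 4 °C in 50 mM Tris-HCl pH 7.4, 10 mM MgCl2. Nonspecific binding with 10 µM unlabeled ZM241385. Ki via Cheng–Prusoff; four experiments in triplicate.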

Assay [8] concerns the target T3, Adenosine receptor A2a. Put plainly: Antagonist activity at human adenosine A2A receptor expressed in HEK293 cells assessed as inhibition of NECA-induced cAMP accumulation incubated for 10 mins prior to NECA addition. It is filed as functional, cell-based. In outline: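 HEK-293 cells stably expressing human A2A, plated 48 h ahead. They were pretreated 10 min at 37 °C with 0.5 mM Ro20-1724 and 2 IU/mL adenosine deaminase, then compound (10^-4 to 10^-10 M) for 10 min at 37 °C, then 100 nM NECA for 20 min. cAMP was extracted and measured by enzyme immunoassay. IC50 came from nonlinear regression of four independent experiments.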
In general terms: Cyclic AMP is a second messenger, typically raised through Gs and lowered through Gi signalling.

T3 sequence (P29274 whole entry): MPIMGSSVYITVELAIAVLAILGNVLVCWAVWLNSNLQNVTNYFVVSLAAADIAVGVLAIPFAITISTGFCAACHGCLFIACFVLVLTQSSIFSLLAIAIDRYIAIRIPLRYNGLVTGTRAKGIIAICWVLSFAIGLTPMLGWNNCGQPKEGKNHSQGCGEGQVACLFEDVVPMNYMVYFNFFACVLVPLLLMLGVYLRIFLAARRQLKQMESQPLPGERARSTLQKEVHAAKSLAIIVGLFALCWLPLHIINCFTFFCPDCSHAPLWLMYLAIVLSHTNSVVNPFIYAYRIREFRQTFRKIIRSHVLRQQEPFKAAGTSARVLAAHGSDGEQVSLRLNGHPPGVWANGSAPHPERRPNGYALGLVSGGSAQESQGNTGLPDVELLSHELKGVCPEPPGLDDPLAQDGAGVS

Take `CC(=O)CCc1nc(N)c2nc(-n3nccn3)n(C)c2n1`: the inhibition result (in assay [1]; at Adenosine receptor A2a [6]) was “Active” in each case. Also, in assay [2], the inhibition (as a rule, the change of the read-out against control, counted positive when it falls) amounted to 56%. Moreover, in assay [3], the outcome was inactive. Further, the result with Mus musculus [4] and in the assay with Mus musculus [5] was Active.
In the case of `CCCC(O)c1nc(N)c2nc(-n3nccn3)n(C)c2n1` (racemic), the inhibition entry (in [1]; on Adenosine receptor A2a [6]) was “Active” in each case. The Ki (as a rule, the equilibrium dissociation constant of an inhibitor or competing ligand from its target) on Adenosine receptor A1 is 0.16 µM. Besides, in assay [2], the inhibition was determined as 55%. The outcome in assay [3] was inactive. The outcome in the assay on Mus musculus [4] and with Mus musculus [5] was Active.
Regarding `CCC(O)Cc1nc(N)c2nc(-n3nccn3)n(C)c2n1` (configuration not stated), the Ki on Adenosine receptor A2a [7] was 0.064 µM.
As to `Cn1c(-n2nccn2)nc2c(N)nc(CCCCO)nc21`, the inhibition result (in assay [1]; at Adenosine receptor A2a [6]) was “Active” throughout. Also, at Adenosine receptor A1, the Ki was determined as 0.15 µM. The same compound yielded an inhibition in assay [2] of 47%. For the same compound, the outcome in assay [3] was inactive.
With `C[C@H](O)CCc1nc(N)c2nc(-n3nccn3)n(C)c2n1`, the Ki at Adenosine receptor A1 is 0.053 µM.
In the case of `CC(O)CCc1nc(N)c2nc(-n3nccn3)n(C)c2n1` (racemic), the inhibition entry (in [1]; on Adenosine receptor A2a [6]) was “Active” throughout. In addition, the inhibition constant Ki was 0.034 µM at Adenosine receptor A1 and 0.0084 µM at Adenosine receptor A2a [7]. In [2], this compound registered an inhibition of 61%. Further, the result in assay [3] was inactive. The outcome in the assay with Mus musculus [4] and with Mus musculus [5] was Active.
On to `CCCCc1nc(N)c2nc(-n3nccn3)n(C)c2n1` [ST1535], for which the inhibitory constant (Ki) at Adenosine receptor A1 was found to be 0.1 µM. For the same compound, the IC50 (commonly the concentration at which inhibition is half-maximal) at Adenosine receptor A2a [8] stood at 0.43 µM.
In the case of `C[C@@H](O)CCc1nc(N)c2nc(-n3nccn3)n(C)c2n1`, the Ki on Adenosine receptor A1 was determined as 0.034 µM; at Adenosine receptor A2a [7], 0.0075 µM.

(Values after ChEMBL document CHEMBL2396554, “Synthesis and biological evaluation of metabolites of 2-n-butyl-9-methyl-8-[1,2,3]triazol-2-yl-9H-purin-6-ylamine (ST1535), a potent antagonist of the A2A adenosine receptor for the treatment of Parkinson's disease” (J Med Chem, 2013).)
